# GASC1 inh: KDM4C (human) demethylase inhibition; Q9H3R0; inhibition, % at 12.5 µM; 0.15% of 96,000 active; GST-KDM4C 2-372, H3K9me3 peptide, LANCE TR-FRET;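 active = mean replicate inhibition above about 25%, with at least 55% of replicates also reaching it, limit read from the data, passing the limit was not always enough; inconclusive = only one of those two conditions met; inactive = neither condition met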
# Target sequence (Q9H3R0 2-372 limits assumed): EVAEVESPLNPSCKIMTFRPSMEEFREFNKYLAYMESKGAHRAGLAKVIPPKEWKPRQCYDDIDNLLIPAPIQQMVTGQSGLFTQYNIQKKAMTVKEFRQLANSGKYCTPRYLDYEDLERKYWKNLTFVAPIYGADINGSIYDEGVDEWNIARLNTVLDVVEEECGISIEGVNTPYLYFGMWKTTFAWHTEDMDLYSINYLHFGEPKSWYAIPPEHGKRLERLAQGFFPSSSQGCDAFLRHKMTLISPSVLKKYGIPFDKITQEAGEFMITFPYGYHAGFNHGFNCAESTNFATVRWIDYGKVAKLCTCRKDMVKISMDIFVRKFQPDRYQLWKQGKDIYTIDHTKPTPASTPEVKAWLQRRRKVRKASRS
#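 Material: GST-tagged GASC-1 (JMJD2C) catalytic fragment, aa 2-372. Input: enzyme final amount 10 nM. Medium: HEPES buffer, pH 7.5, plus ascorbate. Reagent: H3K9me3 peptide substrate, Fe(II), 2-oxoglutarate. Doses: single dose. Times: reaction 30 min RT, detection step 1 h RT. Measured by: LANCE TR-FRET. Evaluation: Fall in 671/618 emission ratio as inhibition.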
# IDH1 mut inh: blocks human IDH1 R132H reductase activity; O75874; diaphorase/resazurin fluorescence, 60 min; inhibition, % at 10 µM; 0.18% of 70,000 active; AID 624101; in the data active = inhibition above about 34%; inconclusive = no clear call, values can overlap the other calls; inactive = below about 11%;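 note: 0% = DMSO and 100% = no enzyme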
# Target sequence (O75874 whole entry R132H): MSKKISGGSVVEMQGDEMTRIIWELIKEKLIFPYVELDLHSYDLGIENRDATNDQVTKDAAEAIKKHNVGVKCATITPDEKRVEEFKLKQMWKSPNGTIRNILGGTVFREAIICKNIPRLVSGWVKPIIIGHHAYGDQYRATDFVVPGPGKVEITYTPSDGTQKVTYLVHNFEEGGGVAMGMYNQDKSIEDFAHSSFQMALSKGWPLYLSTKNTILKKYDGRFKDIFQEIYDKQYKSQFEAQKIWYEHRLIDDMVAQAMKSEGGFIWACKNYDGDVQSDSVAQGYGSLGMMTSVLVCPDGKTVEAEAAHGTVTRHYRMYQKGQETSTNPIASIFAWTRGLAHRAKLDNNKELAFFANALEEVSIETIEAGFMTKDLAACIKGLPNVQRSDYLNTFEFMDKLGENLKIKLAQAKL
# T cruzi growth-1: blocks T. cruzi growth in NIH3T3 culture | T. cruzi beta-gal in NIH3T3, GalScreen luminescence, 90 h | inhibition, % at 8.34 µM | 5.9% of 77,000 active | AID 624255;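 active = mean inhibition above about 93%, with at least 55% of replicates each passing it, limit read from the data, passing the limit was not always enough; inconclusive = only one of those two conditions holds; inactive = neither condition holds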
# T cruzi growth-2: Trypanosoma cruzi proliferation inhibition. shares compounds with T cruzi growth-1. T. cruzi beta-gal in NIH3T3, GalScreen luminescence, 90 h. inhibition, % at 8.35 µM. 72% of 5,600 active;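 active = mean replicate inhibition above about 95% and at least 55% of replicates individually reaching it, limit read from the data; inconclusive = only one of the two criteria is met; inactive = neither criterion is met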
# T cruzi growth-3: blocks T. cruzi growth in NIH3T3 host cells | shares compounds with T cruzi growth-1 | T. cruzi beta-gal in NIH3T3, GalScreen luminescence, 90 h | inhibition, % at 2.09 µM | 21% of 5,600 active | AID 651740;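 active = mean inhibition above about 95%, with at least 55% of replicates also reaching it, limit read from the data; inconclusive = meets just one of the two conditions; inactive = meets neither condition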;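 note: plate controls were neutral control median for no effect and positive control median for full effect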
# NIH3T3 tox: NIH/3T3 (mouse) viability loss; shares compounds with T cruzi growth-1; NIH/3T3 viability, CellTiter-Glo ATP luminescence, 90 h; cytotoxicity (signal decrease), % at 8.35 µM; 14% of 5,600 active; AID 651742;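 active = mean signal decrease across replicates above about 35% based on untreated-well scatter, with enough replicates individually passing, limit read from the data; inconclusive = no rule stated though some were filed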;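 note: 0% = median of neutral control wells and 100% = median of positive control wells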
# NIH3T3 tox 2: cytotoxicity in mouse NIH/3T3 fibroblasts; shares compounds with T cruzi growth-1; NIH/3T3 viability, CellTiter-Glo ATP luminescence, 90 h; inhibition, % at 24.9 µM; 56% of 5,600 active; AID 651744;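 active = mean loss of cell viability signal at or above a set limit, and enough replicates individually reaching it; inconclusive = meets only the mean limit or only the replicate share; inactive = meets neither condition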;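 note: 0% = median of neutral control wells and 100% = median of positive control wells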
# * marks the source's active call; other numbers are inactive results; ? = inconclusive; nt = no result given. This excerpt belongs to a sample that is enriched for hits.
SMILES,GASC1 inh,IDH1 mut inh,T cruzi growth-1,T cruzi growth-2,T cruzi growth-3,NIH3T3 tox,NIH3T3 tox 2
CC(C)CC#Cc1cnc2c(c1)C(=O)N([C@H](C)CO)C[C@H](C)[C@H](CN(C)S(=O)(=O)c1cccs1)O2,-4.0,1.0,40.9,nt,nt,nt,nt
CN1CCCCN2[C@H](CO)[C@H](c3ccc(-c4cccnc4)cc3)[C@@H]2C1,-0.2,nt,?,75.7,32.5,2.0,-12.6
CCCC#Cc1ccc2c(c1)O[C@H](CN(C)S(=O)(=O)c1cccc(F)c1)[C@@H](C)CN([C@H](C)CO)S2(=O)=O,-0.3,0.6,122.4*,101.4*,106.2*,-3.0,24.5*
COc1cc2c(cc1NC(=O)C(C)Oc1cccc(Cl)c1)oc1ccccc12 (stereo not given),nt,0.0,nt,nt,nt,nt,nt
CCC(Sc1nnc(-c2ccc([N+](=O)[O-])cc2)n1C)C(=O)Nc1ccc(Br)cc1 (stereo not given),nt,-0.1,nt,nt,nt,nt,nt
CC(C)CC#Cc1ccc2c(c1)O[C@H](CN(C)Cc1cncnc1)[C@H](C)CN([C@H](C)CO)S2(=O)=O,-0.4,-1.0,22.2,nt,nt,nt,nt
CCNC(=O)[C@@H]1[C@@H](CO)[C@@H]2Cn3c(ccc(-c4ccccc4)c3=O)[C@H]1N2C(=O)CC1CC1,-3.1,nt,nt,nt,nt,nt,nt
CC1(C)CC(=O)C=C(NCC2CCN(C(=S)Nc3ccccc3)CC2)C1,nt,0.4,nt,nt,nt,nt,nt
C[C@H](CO)N1C[C@H](C)[C@@H](CN(C)S(=O)(=O)c2ccccc2F)Oc2ncc(C#Cc3ccncc3)cc2C1=O,-0.3,nt,28.2,nt,nt,nt,nt
C[C@@H]1CN([C@H](C)CO)C(=O)c2cccc(NC(=O)Nc3ccc(C(F)(F)F)cc3)c2O[C@@H]1CN(C)Cc1ccc(C(F)(F)F)cc1,-0.4,0.4,88.3,nt,nt,nt,nt
CCCN1C[C@@H](C)[C@H](OC)CN(C)C(=O)c2cc(NC(=O)Nc3cccc(OC)c3)ccc2OC[C@H]1C,nt,0.1,101.9*,109.7*,75.3,-2.2,54.2*
COc1cccc(S(=O)(=O)N2CCCCN3[C@H](C2)[C@H](c2ccc(-c4cccnc4)cc2)[C@@H]3CO)c1,-1.4,nt,105.3*,103.4*,87.7,3.9,5.8
COc1ccc(NC(=O)Nc2cccc3c2O[C@H](CN(C)Cc2ccc(Cl)c(Cl)c2)[C@H](C)CN([C@H](C)CO)C3=O)cc1,0.2,nt,37.4,nt,nt,nt,nt
O=C(C[C@H]1CC[C@@H](NC(=O)Nc2cc(F)ccc2F)[C@H](CO)O1)Nc1ccc(-c2ccccc2)cc1,-1.9,-0.4,131.9*,106.2*,74.7,22.8,32.2*
CCCN1C[C@@H](C)[C@H](OC)CN(C)C(=O)c2cc(NS(=O)(=O)c3ccccc3)ccc2OC[C@H]1C,0.7,0.1,91.4*,97.7*,40.6,2.3,-4.7
O=S(=O)(c1ccccc1F)N1CCCCN2[C@H](CO)[C@@H](c3ccc(-c4ccncc4)cc3)[C@H]2C1,-0.4,nt,84.7,nt,nt,nt,nt
O=C(COc1ccc(Cl)cc1Cl)Nc1c[nH]c(=O)[nH]c1=O,nt,0.2,nt,nt,nt,nt,nt
C[C@@H]1CN([C@@H](C)CO)C(=O)c2cccc(NC(=O)Nc3ccc(C(F)(F)F)cc3)c2O[C@H]1CN(C)S(=O)(=O)c1ccc(Cl)cc1,nt,0.6,?,nt,nt,nt,nt
C[C@H](CO)N1C[C@H](C)[C@H](CN(C)C(=O)Nc2ccccc2)Oc2ncc(C#Cc3ccccc3)cc2C1=O,nt,-0.5,73.1,nt,nt,nt,nt
COc1ccc(NC(=O)Nc2ccc3c(c2)C(=O)N([C@@H](C)CO)C[C@H](C)[C@@H](CN(C)C(=O)C2CCCCC2)OCCCC[C@H](C)O3)cc1,-0.1,1.9,86.4,nt,nt,nt,nt
COc1ccccc1-c1cnc2c(c1)C(=O)N([C@@H](C)CO)C[C@@H](C)[C@@H](CN(C)Cc1cccc(F)c1)O2,0.5,-0.1,?,81.9,43.0,24.1,51.9*
COCCN(C[C@H]1[C@@H](c2ccccc2)[C@H](CO)N1C(C)=O)C(=O)c1ccncc1,1.6,nt,?,61.1,-16.5,-11.2,-4.4
Cc1c(C(=O)N(C)C)sc2[nH]c(=O)n(-c3ccccc3C(F)(F)F)c(=O)c12,nt,1.9,nt,nt,nt,nt,nt
Cc1ccc(S(=O)(=O)N[C@@H]2C=C[C@H](CC(=O)N3CCC(Cc4ccccc4)CC3)O[C@H]2CO)cc1,-1.5,-0.3,49.8,nt,nt,nt,nt
COc1ccc(C#Cc2ccc3c(c2)[C@H]2[C@H](CCN2C(=O)c2cccc(F)c2)[C@@H](CO)N3)cc1,0.6,nt,60.7,nt,nt,nt,nt
SMILES,GASC1 inh,IDH1 mut inh,T cruzi growth-1,T cruzi growth-2,T cruzi growth-3,NIH3T3 tox,NIH3T3 tox 2
CO[C@H](CN(C)S(=O)(=O)c1cccc(Cl)c1)[C@H](C)CN([C@@H](C)CO)S(=O)(=O)c1cccc(Cl)c1,-1.1,-0.6,99.3*,109.7*,24.3,49.3*,57.7*
Cc1nnc(SCC(=O)Nc2ccc(Oc3ccccc3)cc2)s1,nt,-0.3,nt,nt,nt,nt,nt
O=C(C1CCOCC1)N1CC[C@@H]2[C@H](CO)Nc3ccc(-c4cccc(F)c4)cc3[C@@H]21,1.1,nt,53.9,nt,nt,nt,nt
CCCC#Cc1ccc([C@@H]2[C@H]3CN(CC4CCOCC4)CCCCN3[C@H]2CO)cc1,-0.9,nt,77.2,nt,nt,nt,nt
O=C(C[C@H]1CC[C@@H]2[C@H](COC[C@@H](O)CN2S(=O)(=O)c2cccc(F)c2)O1)Nc1ccc(-c2ccccc2)cc1,-1.9,nt,96.3*,103.0*,60.2,49.8*,100.7*
CN(C)CC(=O)N1[C@@H](C#N)[C@@H](c2ccc(C#CC3CC3)cc2)[C@@H]1CO,1.2,nt,89.1,nt,nt,nt,nt
O=C(CSc1nc2ccccc2[nH]1)Nc1ccc(Cl)c(Br)c1,nt,-0.3,nt,nt,nt,nt,nt
C[C@@H]1CN([C@H](C)CO)C(=O)c2cc(NS(=O)(=O)c3ccc(Cl)cc3)ccc2O[C@@H](C)CCCCO[C@H]1CN(C)C(=O)Nc1ccc2c(c1)OCO2,-0.2,1.6,nt,nt,nt,nt,nt
CCCNC(=O)N1[C@@H](CO)[C@H](c2ccccc2)[C@@H]1CNC(=O)c1ccccc1,-1.9,nt,?,23.1,-15.3,0.0,-3.8
CCC(=O)N1CCCCN2[C@H](C1)[C@@H](c1ccc(-c3cccc(C#N)c3)cc1)[C@@H]2CO,-1.2,nt,6.7,nt,nt,nt,nt
C[C@@H]1CCCCO[C@@H](CN(C)C(=O)Nc2ccc(C(F)(F)F)cc2)[C@H](C)CN([C@@H](C)CO)C(=O)c2cc(NC(=O)c3ccccc3)ccc2O1,5.6,nt,90.8,nt,nt,nt,nt
COc1ccc(C#Cc2cccc(-c3nc(C(=O)NCCCN4CCOCC4)cc4c3[C@@H](CCO)N(S(=O)C(C)(C)C)C4)c2)cc1OC (stereo not given in full),-2.0,nt,61.6,nt,nt,nt,nt
C[C@@H]1O[C@@H](Oc2cc(O)c3c(=O)c(O[C@@H]4O[C@@H](C)[C@H](O[C@@H]5O[C@@H](C)[C@H](O)[C@@H](O)[C@H]5O)[C@@H](O)[C@H]4O)c(-c4ccc(O)cc4)oc3c2)[C@H](O)[C@H](O)[C@H]1O,nt,0.3,nt,nt,nt,nt,nt
COc1ccc(-c2ccc3c(c2)[C@@H]2[C@@H](CCN2C(=O)c2ccc4c(c2)OCO4)[C@@H](CO)N3C)cc1,-2.2,nt,99.5*,105.2*,100.0*,22.4,19.0
CCCC#Cc1ccc2c(c1)O[C@H](CN(C)Cc1cccnc1)[C@@H](C)CN([C@@H](C)CO)S2(=O)=O,0.5,9.3,128.4*,101.5*,104.3*,43.3*,104.3*
COc1ccc(-c2ccc3c(c2)[C@H]2[C@H](CCN2C(=O)Cc2cccnc2)[C@H](CO)N3C)cc1,nt,nt,20.2,nt,nt,nt,nt
Cc1cc(OCc2noc(CSc3ccc(C(F)(F)F)cn3)n2)cc(C)c1Cl,nt,1.3,nt,nt,nt,nt,nt
C[C@@H]1CN([C@H](C)CO)C(=O)c2cccc(NC(=O)Nc3ccc(C(F)(F)F)cc3)c2O[C@H]1CN(C)Cc1ccc(C(F)(F)F)cc1,0.9,-5.5,62.5,nt,nt,nt,nt
COc1cccc(-c2ccc3c(c2)[C@H]2[C@H](CCN2C(=O)C2CCOCC2)[C@H](CO)N3)c1,-2.0,nt,?,103.0*,65.4,3.2,20.1

# Screens from PubChem BioAssay.
